In all, about 2,400 compounds went through this assay and about 2,000 (83%) were called active.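 The calls were made as follows: active = activation above a cutoff set at the run's mean compound activation plus 3 SD (cut at about 39% in these data); inactive = the rest.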 So high a share suggests a set chosen from earlier hits. Not all results are given here.
biological target: Trace amine-associated receptor 1 (Homo sapiens) (UniProt Q96RJ0); test: activators of TAAR1 calcium signal, triplicate retest – Fluo-8 calcium fluorescence, CHO RD-HGA16 cells, confirmation (AID 651783); conditions: CHO RD-HGA16 TAAR1, Fluo-8 calcium fluorescence; at 3 µM; hits give high values;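 also: promiscuous G-alpha-16 overexpression reroutes TAAR1 signalling from cAMP to calcium; peak fluorescence divided by basal pre-compound fluorescence per well; 0% = DMSO wells and 100% = phenethylamine at EC100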
Sequence (Q96RJ0 whole entry, looked up): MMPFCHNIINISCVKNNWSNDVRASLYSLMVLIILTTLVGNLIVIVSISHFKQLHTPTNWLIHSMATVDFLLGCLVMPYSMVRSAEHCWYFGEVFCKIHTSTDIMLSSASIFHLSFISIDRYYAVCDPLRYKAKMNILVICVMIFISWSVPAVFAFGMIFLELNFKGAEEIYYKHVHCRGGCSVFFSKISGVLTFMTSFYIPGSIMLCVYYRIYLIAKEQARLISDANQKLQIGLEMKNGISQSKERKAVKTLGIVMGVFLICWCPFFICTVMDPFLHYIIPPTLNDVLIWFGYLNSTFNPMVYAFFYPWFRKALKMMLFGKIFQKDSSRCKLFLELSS
Method in brief: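 System: hTAAR1/Gα16 CHO (RD-HGA16) cell line | Compound: Single nominal final dose of 3 µM per compound | Schedule: Fluo-8 dye loading 75 min 37 °C, then 30 min room temperature | Technique: Fluo-8 calcium signal, kinetic fluorescence read | Read-out: % activation from max-to-basal fluorescence ratio, DMSO-to-PEA scaled | Replicates: Triplicate wells per compound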

Structure (SMILES)	activation
O=C1NC(=O)N(Cc2ccco2)C(=O)/C1=C\c1ccc(-c2ccc(F)cc2)o1	52.5% (active)
CCCCC(=O)N/N=C/c1c(O)n(CC)c(=S)n(CC)c1=O	106% (active)
Clc1ccc2nc3c(c(-c4ccccc4)c2c1)CNCC3	71% (active)
CCC(=NCCc1ccccc1)c1c(O)n(C2CCCCC2)c(=O)[nH]c1=O	76.4% (active)
CC(Cc1ccccc1)NC=O (centres undefined)	82.1% (active)
NCC(O)c1ccc(O)cc1 (centres undefined)	88.3% (active)
Cc1cccc(N2C(=O)NC(=O)/C(=C\c3cnn(-c4ccccc4)c3)C2=O)c1	46.7% (active)
COc1ccc(Br)cc1CNCCc1cccc(Cl)c1	71% (active)
c1ccc(CCNC2CCCCCC2)cc1	91.8% (active)

Source: PubChem BioAssay AID651783 (The Scripps Research Institute Molecular Screening Center, 2012)
